This is an account of results in ChEMBL document CHEMBL1140697, “Synthesis and evaluation in monkey of two sensitive 11C-labeled aryloxyanilide ligands for imaging brain peripheral benzodiazepine receptors in vivo” (J Med Chem, 2008).

A short description of data set [1]: Binding affinity to PBR in rhesus monkey mitochondrial tissue. Details: species or system Macaca mulatta. In outline:
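Mitochondrial fractions (rat, rhesus monkey or human) were incubated with [³H]PK 11195 (0.38 nM final) and eight test-ligand concentrations for 2 h at 4 °C. Samples were filtered on PEI-presoaked GF/B filters, washed with ice-cold buffer and counted. Nonspecific binding was taken at the top inhibitor level (0.1–0.3 µM). Triplicate curves were run in two independent experiments. IC₅₀ was converted to K_i by Cheng–Prusoff, using K_D from homologous PK 11195 displacement.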

The nature of data set [2]: Lipophilicity, log D of the compound. The format is physicochemical. Conditions: octanol/water. In outline: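 The ¹¹C-ligand (~300 µCi) in saline with 5% ethanol was mixed with sodium phosphate buffer (0.15 M, pH 7.4). Six 1 mL aliquots were each vortexed 1 min with buffer-pre-equilibrated n-octanol, centrifuged 1 min, and 200 µL of each phase was γ-counted. Aqueous counts were corrected by radio-HPLC for the unchanged fraction. LogD = log(cpm octanol/corrected cpm aqueous); mean ± SD of six determinations.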

Data set [3] relates to Plasma. Description: Drug level in rhesus monkey plasma assessed as cell distribution. The format is ADME, cell-free, Macaca mulatta.
Data set [4] relates to Plasma. The data set is described as follows: Biodistribution in rat plasma at 1.43 mCi, iv after 30 mins. The format is ADME, organism-based. The following applies: in vivo, 0.5 h. The essentials:
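Rats received the ¹¹C-radioligand iv with varying carrier mass (µg/kg) and were sampled 30 min later. Plasma and brain homogenate were extracted into acetonitrile and analysed by reverse-phase radio-HPLC (C18; MeOH/H₂O/Et₃N, 1.5 mL/min), reporting % radioactivity as unchanged radioligand. Extraction recovery was recorded. Replicate HPLC analyses were run on one sample per rat.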

The nature of data set [5]: Stability in monkey whole blood >30 mins. The format is ADME, tissue-based, Macaca mulatta. Conditions: rhesus monkey, read-out: Stability. The essentials: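 The radioligand was incubated with monkey blood for >30 min. Radioactivity extracted from the plasma was analysed by radio-HPLC to give the percentage of unchanged radioligand, reported as mean ± SD.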
Data set [6] can be described thus: Stability in sodium phosphate buffer at pH 7.4 after 2.5 hrs. The format is physicochemical. Conditions: read-out: Stability. In outline:
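Radioligand stored in 0.15 M sodium phosphate buffer, pH 7.4, for 2.5 h; radiochemical stability measured by radio-HPLC as percent of radioactivity remaining as unchanged radioligand; n = 4.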

The nature of data set [7]: Biodistribution in rhesus monkey plasma free fraction of blood. The format is ADME, organism-based, Macaca mulatta.
For data set [8], the target named is Translocator protein (Homo sapiens, UniProt P30536). The data set is described as follows: Binding affinity to PBR in human mitochondrial tissue.
Data set [9] deals with Translocator protein (Rattus norvegicus, UniProt P16257). Description: Binding affinity to PBR in Sprague-Dawley rat mitochondrial tissue.
The test system of data set [10] is Plasma. The data set is described as follows: Drug level in rhesus monkey plasma. The format is ADME, cell-free, Macaca mulatta.
Data set [11] has as its target 5-hydroxytryptamine receptor 5A (Homo sapiens) (UniProt P47898). The data set is described as follows: Binding affinity to 5HT5A at 10 uM. The following applies: tested as the 11C-labelled form. In outline:
(§1)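 Run through the NIMH Psychoactive Drug Screening Program (PDSP) broad receptor screen. The test ligand was used at 10 µM, and the read-out was percent displacement of the reference radioligand from each site.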

The target of data set [12] is 5-hydroxytryptamine receptor 1B (Homo sapiens) (UniProt P28222). Description: Binding affinity to 5HT1B at 10 uM. The following applies: tested as the 11C-labelled form. The essentials: as §1
The target in data set [13] is D(4) dopamine receptor (Homo sapiens) (UniProt P21917). Description: Binding affinity to dopamine receptor D4 at 10 uM. Conditions: tested as the 11C-labelled form. In outline: as §1
Data set [14] has as its target Histamine H1 receptor (Homo sapiens) (UniProt P35367). Description: Binding affinity to histamine H1 receptor at 10 uM. The following applies: tested as the 11C-labelled form. In outline: as §1
Data set [15] concerns the target Beta-2 adrenergic receptor (Homo sapiens) (UniProt P07550). Description: Binding affinity to adrenergic beta-2 at 10 uM. Conditions: tested as the 11C-labelled form. In outline:
as §1

Data set [16] deals with Histamine H2 receptor (Homo sapiens) (UniProt P25021). Description: Binding affinity to histamine H2 receptor at 10 uM. Conditions: tested as the 11C-labelled form. The essentials:
as §1

Data set [17] deals with Alpha-1B adrenergic receptor (Homo sapiens) (UniProt P35368). Description: Binding affinity to adrenergic alpha-1B at 10 uM. The following applies: tested as the 11C-labelled form. In outline:
as §1

The target in data set [18] is 5-hydroxytryptamine receptor 2A (Homo sapiens) (UniProt P28223). The data set is described as follows: Binding affinity to 5HT2A at 10 uM. Conditions: tested as the 11C-labelled form. The essentials: as §1
In data set [19] the target is 5-hydroxytryptamine receptor 1A (Homo sapiens) (UniProt P08908). The data set is described as follows: Binding affinity to 5HT1A at 10 uM. Conditions: tested as the 11C-labelled form. The essentials:
as §1

In data set [20] the target is 5-hydroxytryptamine receptor 1E (Homo sapiens) (UniProt P28566). The data set is described as follows: Binding affinity to 5HT1E at 10 uM. The following applies: tested as the 11C-labelled form. The essentials:
as §1

The target of data set [21] is Sodium-dependent serotonin transporter (Homo sapiens) (UniProt P31645). The data set is described as follows: Binding affinity to SERT receptor at 10 uM. The following applies: tested as the 11C-labelled form. In outline: as §1
Data set [22] deals with 5-hydroxytryptamine receptor 2C (Homo sapiens) (UniProt P28335). Description: Binding affinity to 5HT2C at 10 uM. The following applies: tested as the 11C-labelled form. In outline:
as §1

For data set [23], the target named is D(1A) dopamine receptor (Homo sapiens) (UniProt P21728). The data set is described as follows: Binding affinity to dopamine receptor D1 at 10 uM. The following applies: tested as the 11C-labelled form. The essentials:
as §1

The target in data set [24] is Beta-1 adrenergic receptor (Homo sapiens) (UniProt P08588). Description: Binding affinity to adrenergic […] at 10 uM. Conditions: tested as the 11C-labelled form. The essentials: as §1
Data set [25] has as its target Alpha-1A adrenergic receptor (Homo sapiens) (UniProt P35348). Description: Binding affinity to adrenergic alpha-1A at 10 uM. Conditions: tested as the 11C-labelled form. The essentials:
as §1

The target in data set [26] is Histamine H4 receptor (Homo sapiens) (UniProt Q9H3N8). Description: Binding affinity to histamine H4 receptor at 10 uM. Conditions: tested as the 11C-labelled form. In outline:
as §1

Data set [27] concerns the target 5-hydroxytryptamine receptor 3A (Homo sapiens) (UniProt P46098). The data set is described as follows: Binding affinity to 5HT3 at 10 uM. The following applies: tested as the 11C-labelled form. The essentials: as §1
For data set [28], the target named is D(2) dopamine receptor (Homo sapiens) (UniProt P14416). The data set is described as follows: Binding affinity to dopamine receptor D2 at 10 uM. The following applies: tested as the 11C-labelled form. In outline:
as §1

In data set [29] the target is 5-hydroxytryptamine receptor 7 (Homo sapiens) (UniProt P34969). Description: Binding affinity to 5HT7 at 10 uM. Conditions: tested as the 11C-labelled form. In outline: as §1
Data set [30] has as its target Sodium-dependent dopamine transporter (Homo sapiens) (UniProt Q01959). Description: Binding affinity to DAT receptor at 10 uM. Conditions: tested as the 11C-labelled form. The essentials:
as §1

Data set [31] addresses Alpha-2C adrenergic receptor (Homo sapiens) (UniProt P18825). The data set is described as follows: Binding affinity to adrenergic alpha-2C at 10 uM. Conditions: tested as the 11C-labelled form. In outline: as §1
For data set [32], the target named is 5-hydroxytryptamine receptor 6 (Homo sapiens) (UniProt P50406). Description: Binding affinity to 5HT6 at 10 uM. Conditions: tested as the 11C-labelled form. The essentials: as §1
The target in data set [33] is Alpha-2B adrenergic receptor (Homo sapiens) (UniProt P18089). The data set is described as follows: Binding affinity to adrenergic alpha-2B at 10 uM. Conditions: tested as the 11C-labelled form. In outline:
as §1

Data set [34] addresses Alpha-2A adrenergic receptor (Homo sapiens) (UniProt P08913). Description: Binding affinity to adrenergic alpha-2A at 10 uM. Conditions: tested as the 11C-labelled form. The essentials:
as §1

The target in data set [35] is D(3) dopamine receptor (Homo sapiens) (UniProt P35462). The data set is described as follows: Binding affinity to dopamine receptor D3 at 10 uM. The following applies: tested as the 11C-labelled form. The essentials:
as §1

Data set [36] deals with Sodium-dependent noradrenaline transporter (Homo sapiens) (UniProt P23975). Description: Binding affinity to NET receptor at 10 uM. The following applies: tested as the 11C-labelled form. In outline:
as §1

Data set [37] has as its target Muscarinic acetylcholine receptor M2 (Homo sapiens) (UniProt P08172). The data set is described as follows: Binding affinity to muscarinic receptor M2 receptor at 10 uM. Conditions: tested as the 11C-labelled form. In outline:
as §1

The target of data set [38] is Beta-3 adrenergic receptor (Homo sapiens) (UniProt P13945). The data set is described as follows: Binding affinity to adrenergic beta-3 at 10 uM. The following applies: tested as the 11C-labelled form. In outline:
as §1

The target of data set [39] is 5-hydroxytryptamine receptor 2B (Homo sapiens) (UniProt P41595). Description: Binding affinity to 5HT2B at 10 uM. Conditions: tested as the 11C-labelled form. In outline:
as §1

Data set [40] deals with 5-hydroxytryptamine receptor 1D (Homo sapiens) (UniProt P28221). The data set is described as follows: Binding affinity to 5HT1D at 10 uM. Conditions: tested as the 11C-labelled form. In outline:
as §1

The target in data set [41] is Histamine H3 receptor (Homo sapiens) (UniProt Q9Y5N1). The data set is described as follows: Binding affinity to histamine H3 receptor at 10 uM. The following applies: tested as the 11C-labelled form. The essentials: as §1
The target of data set [42] is Muscarinic acetylcholine receptor M5 (Homo sapiens) (UniProt P08912). Description: Binding affinity to muscarinic receptor M5 receptor at 10 uM. The following applies: tested as the 11C-labelled form. In outline: as §1

Sequence of 5-hydroxytryptamine receptor 1B (Homo sapiens) (P28222 whole entry): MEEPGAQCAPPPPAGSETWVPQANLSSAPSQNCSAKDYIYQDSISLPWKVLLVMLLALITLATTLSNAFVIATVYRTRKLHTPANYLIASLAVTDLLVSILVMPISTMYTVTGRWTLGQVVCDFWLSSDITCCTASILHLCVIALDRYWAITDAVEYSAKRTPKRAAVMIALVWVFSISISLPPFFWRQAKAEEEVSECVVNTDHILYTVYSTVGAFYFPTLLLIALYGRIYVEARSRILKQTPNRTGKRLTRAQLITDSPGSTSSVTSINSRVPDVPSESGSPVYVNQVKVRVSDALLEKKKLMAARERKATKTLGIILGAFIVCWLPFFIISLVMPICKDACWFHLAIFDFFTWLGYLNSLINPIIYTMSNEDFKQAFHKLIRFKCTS
Sequence of D(1A) dopamine receptor (Homo sapiens) (P21728 whole entry): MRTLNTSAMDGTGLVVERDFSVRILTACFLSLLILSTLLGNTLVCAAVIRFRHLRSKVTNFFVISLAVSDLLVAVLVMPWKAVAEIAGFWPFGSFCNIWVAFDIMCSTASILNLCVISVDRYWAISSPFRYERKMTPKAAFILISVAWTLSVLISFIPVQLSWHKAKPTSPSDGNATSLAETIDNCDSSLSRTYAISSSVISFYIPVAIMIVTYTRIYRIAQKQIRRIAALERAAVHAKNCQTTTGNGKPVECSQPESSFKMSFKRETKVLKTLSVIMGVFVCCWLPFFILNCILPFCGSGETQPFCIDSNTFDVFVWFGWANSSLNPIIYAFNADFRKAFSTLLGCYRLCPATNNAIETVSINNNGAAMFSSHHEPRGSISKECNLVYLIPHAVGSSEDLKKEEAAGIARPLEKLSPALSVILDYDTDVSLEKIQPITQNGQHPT
Sequence of Histamine H1 receptor (Homo sapiens) (P35367 whole entry): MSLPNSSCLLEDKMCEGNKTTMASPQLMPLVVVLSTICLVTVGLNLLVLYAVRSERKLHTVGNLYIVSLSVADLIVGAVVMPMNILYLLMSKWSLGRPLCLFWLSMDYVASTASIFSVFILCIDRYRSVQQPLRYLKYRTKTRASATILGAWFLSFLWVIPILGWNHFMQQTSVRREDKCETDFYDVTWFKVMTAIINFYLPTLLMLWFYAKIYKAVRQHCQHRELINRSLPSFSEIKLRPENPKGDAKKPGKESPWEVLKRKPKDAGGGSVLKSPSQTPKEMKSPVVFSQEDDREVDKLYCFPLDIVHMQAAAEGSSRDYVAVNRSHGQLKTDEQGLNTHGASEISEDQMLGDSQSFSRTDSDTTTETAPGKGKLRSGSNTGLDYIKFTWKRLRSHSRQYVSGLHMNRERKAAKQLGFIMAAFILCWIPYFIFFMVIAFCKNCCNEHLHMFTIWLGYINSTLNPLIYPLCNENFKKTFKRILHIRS
Sequence of D(4) dopamine receptor (Homo sapiens) (P21917 whole entry): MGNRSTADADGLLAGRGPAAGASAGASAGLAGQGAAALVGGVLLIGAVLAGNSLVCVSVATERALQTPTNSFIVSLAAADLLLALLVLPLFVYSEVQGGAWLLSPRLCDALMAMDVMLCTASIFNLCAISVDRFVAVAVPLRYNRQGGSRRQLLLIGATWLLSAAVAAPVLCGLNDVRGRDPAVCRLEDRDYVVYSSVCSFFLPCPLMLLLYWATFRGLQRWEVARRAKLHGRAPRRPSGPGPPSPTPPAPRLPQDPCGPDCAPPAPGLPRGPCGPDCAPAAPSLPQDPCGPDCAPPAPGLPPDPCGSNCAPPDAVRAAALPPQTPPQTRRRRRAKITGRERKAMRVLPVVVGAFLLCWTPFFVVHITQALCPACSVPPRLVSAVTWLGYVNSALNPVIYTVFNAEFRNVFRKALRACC
Sequence of 5-hydroxytryptamine receptor 1E (Homo sapiens) (P28566 whole entry): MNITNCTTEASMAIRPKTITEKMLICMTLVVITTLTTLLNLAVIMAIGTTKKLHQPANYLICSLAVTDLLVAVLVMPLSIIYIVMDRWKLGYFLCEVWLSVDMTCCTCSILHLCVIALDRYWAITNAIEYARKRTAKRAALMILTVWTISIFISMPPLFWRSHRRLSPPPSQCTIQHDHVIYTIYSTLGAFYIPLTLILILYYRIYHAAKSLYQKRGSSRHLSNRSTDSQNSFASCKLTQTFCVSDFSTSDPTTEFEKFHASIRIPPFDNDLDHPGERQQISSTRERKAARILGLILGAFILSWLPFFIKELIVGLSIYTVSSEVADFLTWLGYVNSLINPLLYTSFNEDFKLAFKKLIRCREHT
Sequence of Sodium-dependent noradrenaline transporter (Homo sapiens) (P23975 whole entry): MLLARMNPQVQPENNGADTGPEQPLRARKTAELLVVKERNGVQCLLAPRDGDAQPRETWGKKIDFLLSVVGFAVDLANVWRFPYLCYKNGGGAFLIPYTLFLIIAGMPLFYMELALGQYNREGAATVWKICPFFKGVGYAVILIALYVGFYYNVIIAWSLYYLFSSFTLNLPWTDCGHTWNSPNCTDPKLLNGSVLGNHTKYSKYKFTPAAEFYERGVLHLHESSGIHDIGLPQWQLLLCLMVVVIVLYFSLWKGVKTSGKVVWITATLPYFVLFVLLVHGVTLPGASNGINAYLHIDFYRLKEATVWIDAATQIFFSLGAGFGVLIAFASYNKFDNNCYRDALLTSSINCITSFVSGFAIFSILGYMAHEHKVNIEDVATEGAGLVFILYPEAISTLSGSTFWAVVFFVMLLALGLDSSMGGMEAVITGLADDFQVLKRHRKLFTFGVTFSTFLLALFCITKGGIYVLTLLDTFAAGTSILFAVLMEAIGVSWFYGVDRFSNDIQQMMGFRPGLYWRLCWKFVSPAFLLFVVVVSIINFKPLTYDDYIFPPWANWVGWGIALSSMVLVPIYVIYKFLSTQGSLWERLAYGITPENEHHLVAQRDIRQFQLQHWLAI
Sequence of D(3) dopamine receptor (Homo sapiens) (P35462 whole entry): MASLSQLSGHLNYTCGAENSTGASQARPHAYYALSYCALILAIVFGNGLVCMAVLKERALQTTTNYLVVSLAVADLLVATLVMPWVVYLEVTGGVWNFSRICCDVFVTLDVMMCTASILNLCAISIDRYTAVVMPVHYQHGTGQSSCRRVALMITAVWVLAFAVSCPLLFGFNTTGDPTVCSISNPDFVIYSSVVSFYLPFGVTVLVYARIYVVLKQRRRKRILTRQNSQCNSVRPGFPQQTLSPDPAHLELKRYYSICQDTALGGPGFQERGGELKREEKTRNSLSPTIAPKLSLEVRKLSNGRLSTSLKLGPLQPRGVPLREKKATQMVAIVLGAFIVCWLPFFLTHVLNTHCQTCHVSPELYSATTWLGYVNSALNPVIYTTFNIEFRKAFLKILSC
Sequence of Histamine H2 receptor (Homo sapiens) (P25021 whole entry): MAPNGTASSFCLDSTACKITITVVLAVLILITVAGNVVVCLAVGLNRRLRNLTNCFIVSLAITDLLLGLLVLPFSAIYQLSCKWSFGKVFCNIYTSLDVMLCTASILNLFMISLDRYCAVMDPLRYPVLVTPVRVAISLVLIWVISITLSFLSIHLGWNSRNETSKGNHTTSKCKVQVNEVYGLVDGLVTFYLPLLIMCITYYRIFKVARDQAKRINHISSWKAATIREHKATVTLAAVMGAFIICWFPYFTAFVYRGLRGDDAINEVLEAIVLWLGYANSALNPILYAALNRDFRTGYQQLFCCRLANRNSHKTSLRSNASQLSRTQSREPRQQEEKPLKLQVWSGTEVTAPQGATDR
Sequence of Alpha-1A adrenergic receptor (Homo sapiens) (P35348 whole entry): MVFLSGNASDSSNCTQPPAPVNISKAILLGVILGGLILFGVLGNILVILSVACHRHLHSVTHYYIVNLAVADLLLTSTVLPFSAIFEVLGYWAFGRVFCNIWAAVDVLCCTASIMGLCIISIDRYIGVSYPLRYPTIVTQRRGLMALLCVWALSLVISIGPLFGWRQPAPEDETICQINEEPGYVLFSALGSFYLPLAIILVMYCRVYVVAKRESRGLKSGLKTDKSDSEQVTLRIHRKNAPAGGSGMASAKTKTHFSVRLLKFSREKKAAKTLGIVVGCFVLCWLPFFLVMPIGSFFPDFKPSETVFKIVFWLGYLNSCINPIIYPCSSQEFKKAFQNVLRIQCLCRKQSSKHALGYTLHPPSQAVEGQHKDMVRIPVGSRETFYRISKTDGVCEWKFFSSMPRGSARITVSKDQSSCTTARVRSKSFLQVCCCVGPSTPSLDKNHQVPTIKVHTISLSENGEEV
Sequence of Alpha-2C adrenergic receptor (Homo sapiens) (P18825 whole entry): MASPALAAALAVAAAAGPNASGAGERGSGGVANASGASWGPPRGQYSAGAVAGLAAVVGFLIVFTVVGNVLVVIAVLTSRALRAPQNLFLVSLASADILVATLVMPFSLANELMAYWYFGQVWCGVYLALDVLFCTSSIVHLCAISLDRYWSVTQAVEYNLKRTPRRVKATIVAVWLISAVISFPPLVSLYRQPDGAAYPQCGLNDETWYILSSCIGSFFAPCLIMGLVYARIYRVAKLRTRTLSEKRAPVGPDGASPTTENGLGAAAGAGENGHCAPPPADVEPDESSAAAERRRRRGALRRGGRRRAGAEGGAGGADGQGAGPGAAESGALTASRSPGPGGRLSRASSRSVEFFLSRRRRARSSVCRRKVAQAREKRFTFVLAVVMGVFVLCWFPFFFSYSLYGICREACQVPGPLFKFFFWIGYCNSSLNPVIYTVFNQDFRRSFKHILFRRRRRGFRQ
Sequence of Histamine H3 receptor (Homo sapiens) (Q9Y5N1 whole entry): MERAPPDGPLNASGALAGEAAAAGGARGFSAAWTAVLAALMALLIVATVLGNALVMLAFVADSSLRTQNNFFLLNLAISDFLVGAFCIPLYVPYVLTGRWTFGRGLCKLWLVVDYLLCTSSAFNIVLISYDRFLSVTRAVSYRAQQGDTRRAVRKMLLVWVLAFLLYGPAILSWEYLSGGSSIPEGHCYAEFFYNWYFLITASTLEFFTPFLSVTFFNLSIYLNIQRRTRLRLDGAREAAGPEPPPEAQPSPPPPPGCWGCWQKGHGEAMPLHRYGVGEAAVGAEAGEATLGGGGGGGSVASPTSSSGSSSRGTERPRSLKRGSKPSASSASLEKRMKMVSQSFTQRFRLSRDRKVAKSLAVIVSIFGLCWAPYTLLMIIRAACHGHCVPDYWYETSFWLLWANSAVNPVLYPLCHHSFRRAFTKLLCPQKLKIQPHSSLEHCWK

As to `CC[C@H](C)N([11CH3])C(=O)c1cc2ccccc2c(-c2ccccc2Cl)n1`, in data set [1], the affinity, expressed as Ki, was 4.35 nM. Also, the logD (usually the decadic logarithm of the distribution of all forms, ionised or not, between an organic phase and buffer at a given pH) in data set [2] is 3.97.
As to `CC(=O)N(Cc1ccccc1C(=O)O[11CH3])c1ccccc1Oc1ccccc1`, the Drug uptake with Plasma [3] worked out at 63.3%; in the data set on Plasma [4], 3.4%; with Plasma [10] it was 36.7%. The results for the Ki (in [1]; on Translocator protein [8]; at Translocator protein [9]) were 0.254 nM, 1.4 nM and 0.0978 nM, respectively. Besides, in [5], the remaining at 0.5 h amounted to 96.5%. The remaining at 2.5 h in [6] was 99.9%. Besides, the fraction unbound (as a rule, the share of the substance not bound to proteins or other matrix) in [7] worked out at 0.0015. Further, in data set [2], the logD was 3.9.
Take `COc1ccccc1CN(C(C)=O)c1cnccc1Oc1ccccc1`: the Activity in data set [11], in [12], in data set [13], in [14], in data set [15] and in [16] was below 50% throughout. The Activity in data set [17], in data set [18], in data set [19], in data set [20], in data set [21] and in [22] was below 50% throughout. The Activity in [23], in data set [24], in data set [25], in [26], in data set [27] and in [28] was below 50% in each case. The Activity in data set [29], in [30], in [31], in [32], in [33] and in data set [34] was below 50% throughout. For the same compound, the Activity in [35], in data set [36], in [37], in data set [38], in [39] and in data set [40] was below 50% throughout. Also, the Activity in [41] and in data set [42] was below 50% each time.
